# MEKK3 PB1 HTS: modulators of MEKK3-MEK5 PB1 binding, primary screen, biochemical, wildtype MEKK3, multiplex bead flow cytometry, Alexa488-MEK5; Mitogen-activated protein kinase kinase kinase 3 (Homo sapiens), Q99759; bead-based flow cytometry, Alexa488-MEK5 binding to MEKK3; actives lie on both sides; 0 = blocked by unlabeled MEK5, 100 = vehicle; binding response (% of control), % at 10 µM; AID 1529, 2009; actives 1.4% (n = 290,000);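 active = binding response more than 3 SD above or below the average of its plate-row segment, actives on both sides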;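 also: Alexa488 bead fluorescence after subtracting the streptavidin-only scavenger bead signal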
# ATG4B inh: ATG4B protease inhibitors, primary screen, biochemical, fluorescence, uHTS | actives 0.51% (n = 340,000) | Cysteine protease ATG4B (Homo sapiens), Q9Y4P1 | ATG4B cleavage of LC3-PLA2, NBD-HPC fluorescence, 1 h | inhibition, % at 8.33 µM; in the data active = inhibition above about 40%
# Target sequence (Q9Y4P1 whole entry, looked up): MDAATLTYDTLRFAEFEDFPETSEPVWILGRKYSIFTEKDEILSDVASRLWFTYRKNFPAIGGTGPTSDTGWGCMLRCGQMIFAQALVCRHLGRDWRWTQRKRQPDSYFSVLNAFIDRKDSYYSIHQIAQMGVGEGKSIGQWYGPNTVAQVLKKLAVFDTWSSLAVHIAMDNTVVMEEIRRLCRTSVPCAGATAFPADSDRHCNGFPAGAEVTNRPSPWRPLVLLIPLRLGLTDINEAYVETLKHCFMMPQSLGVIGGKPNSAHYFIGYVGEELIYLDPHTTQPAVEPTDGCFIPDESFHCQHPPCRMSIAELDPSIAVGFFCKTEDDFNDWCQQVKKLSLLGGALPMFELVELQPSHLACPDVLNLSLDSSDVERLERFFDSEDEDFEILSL
# Dynein cargo inh: inhibitors of GR-EGFP nuclear translocation, primary screen, dynein cargo transport inhibitor project, imaging, high-content, 3617.4 mouse cells; test concentration mostly 20 µM; stimulated with dexamethasone, 1 µM; active compounds read low; z-score, hits read low; actives 0.47% (n = 220,000); AID 1381, 2008;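 active = plate z-score of nuclear minus cytoplasmic receptor signal below a set negative limit, without overly bright fluorescence or cell loss, cut at about -3.5 in these data, passing the limit was not always enough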;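 also: z-score of nuclear minus cytoplasmic ring GR-EGFP intensity difference per well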
#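 Also added: dexamethasone, 1.0 µM final. Medium: tet-free, stripped-serum medium. Detection: fixed, Hoechst-stained cells imaged at 10x for EGFP. Read-out: nuclear-to-cytoplasmic GR-EGFP distribution per well. Times: induction 48 h, compound 1 h, agonist 30 min.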
# B2AR ag: beta2AR agonists driving receptor internalization, primary screen, cell-based, FAP fluorogen, flow cytometry; Am2.2-beta2AR cells; actives 0.43% (n = 340,000); AID 504454, 2011; Beta-2 adrenergic receptor (Homo sapiens), P07550; response, % (test concentration not listed);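 active = response above a set limit, near 3 SD of response in nonfluorescent compounds, cut at about 42% in these data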
# MEKK2 WT-MEK5: modulators of MEK5 binding to wildtype MEKK2, primary screen, biochemical, multiplex bead flow cytometry, Alexa488-MEK5 | actives 1.1% (n = 290,000) | AID 1531, 2009 | Mitogen-activated protein kinase kinase kinase 2 (Homo sapiens), Q9Y2U5 | Alexa488-MEK5 binding to MEKK2 WT; actives lie on both sides | binding response (% of control), % at 10 µM; in the data active = binding response below about 67% or above about 130%
# MEKK2 mut-MEK5: MEK5 binding signal on mutant MEKK2 PB1, primary screen, biochemical, multiplex bead flow cytometry, Alexa488-MEK5 | percent response, % at 10 µM | actives 0.35% (n = 290,000) | Alexa488-MEK5 binding to MEKK2 mutant | AID 1530, 2009; in the data active = percent response above about 24%, passing the limit was not always enough
# Active calls of the source: *; x = no result shown; [ ] = another dose, or the depositor's remark. This is a sample that favours compounds with a hit; in the whole collection about 2.9% have one here.
SMILES,MEKK3 PB1 HTS,ATG4B inh,Dynein cargo inh,B2AR ag,MEKK2 WT-MEK5,MEKK2 mut-MEK5
COCCNc1nc(-c2cc(C)n(CCc3ccc(OC)cc3)c2C)cs1,80.0,4.7,-0.643,-0.1,-5.0*,41.0
CCc1ccc(NC2=NCC(c3ccccc3)S2)cc1 (stereo unspecified),110.0,13.4,0.405,66.6*,110.0,6.0
Cc1ccc(-c2nn(-c3ccccc3)cc2C2CC(c3cccs3)=NN2C(=O)CCCC(=O)O)cc1 (stereo unspecified),105.0,2.3,0.251,69.1*,99.0,7.0
O=C(O)c1cc(NN=Nc2cccc(S(=O)(=O)O)c2)cc([N+](=O)[O-])c1,108.0,-1.9,x,4.1,106.0,7.0
CCN(CC)c1ccc(N=Cc2ccccc2[N+](=O)[O-])cc1,104.0,55.1*,0.347,3.9,101.0,0.0
COc1ccc(-c2nn(-c3ccccc3)cc2C2CC(c3cccs3)=NN2C(=O)CCCC(=O)O)cc1 (stereo unspecified),x,6.2,-0.579,-5.2,x,x
Cc1cc(C)nc(N/N=C/C2=C(N3CCOCC3)C(=C/c3ccccc3)/CC2)n1,89.0,-13.9,-0.0329,22.6,93.0,-3.0
CSc1nc(Oc2ccc3ccccc3c2)c2ccccc2n1,106.0,-2.4,-0.0157,-12.5,99.0,1.0
COc1cccc(C(=O)NCCC(=O)NCc2cc(=O)n(C)c(=O)n2C)c1,100.0,-4.6,x,-2.3,101.0,3.0
CS(=O)(=O)Nc1cccc(C2=NN(S(C)(=O)=O)C(c3ccc4c(c3)OCO4)C2)c1 (stereo unspecified),111.0,-4.3,-0.731,13.6,26.0*,29.0
CN(c1ccccc1)S(=O)(=O)c1ccc(NC(=O)c2nc(S(C)(=O)=O)ncc2Cl)cc1,102.0,6.3,x,89.5*,100.0,2.0
C#CCOCCOCCOCCNc1nc(N2CCN(C(=O)CCCCCCCCCCNC(=O)[C@@H](CCSC)n3cc(CCO)nn3)CC2)nc(N2CCN(C(=O)CCCCCCCCCCNC(=O)[C@H](CCCN=C(N)N)n3cc(C[C@@H](C)CC)nn3)CC2)n1,x,45.7*,x,57.5*,x,x
COC(=O)c1c(C)oc2ccc(N(C(=O)Oc3ccccc3)S(=O)(=O)c3ccc(Cl)c([N+](=O)[O-])c3)cc12,94.0,-7.0,-0.421,60.4*,94.0,-2.0
Cc1ccc(S(=O)(=O)NCC(C)NS(=O)(=O)c2ccc(C)cc2)cc1 (stereo unspecified),108.0,-17.8,-0.854,0.1,109.0,2.0
Oc1ccccc1-c1nc(NCc2ccco2)c2ccccc2n1,100.0,4.8,2.06,0.8,101.0,-4.0
COc1cc(C(=O)Nc2ccc(S(=O)(=O)N3CCc4ccccc43)cc2)cc(OC)c1OC,103.0,-11.7,0.715,25.8,114.0,0.0
Cn1cc(C(=O)c2ccc(Cl)cc2Cl)cc1C(=O)N/N=C(\N)COc1ccc(Cl)cc1,110.0,-10.9,-0.666,90.4*,108.0,2.0
CCCN1C(=O)/C(=C\C=C2/C=CN(CC)c3ccccc32)SC1=S,88.0,-6.0,-0.392,14.9,52.0,-4.0
Cc1c(CCCl)c(Cl)n2c(nc3ccccc32)c1C#N,x,1.8,x,57.1*,x,x
CC(=O)c1ccc(N2CCN(S(=O)(=O)c3cc4c(cc3C)NC(=O)CO4)CC2)cc1,1.0*[inhibitor],0.9,x,9.2,0.0*[inhibitor],-21.0
Cc1ccc(C)c(-c2ccc(=O)n(Cc3cccc(Br)c3)n2)c1,110.0,16.6,x,5.2,106.0,11.0
CCOC(=O)c1ccc(NC(=O)c2nc(S(=O)(=O)Cc3ccccc3)ncc2Cl)cc1,104.0,-9.3,x,15.1,104.0,2.0
O=c1ccc2c(o1)/C(=C/C=C(Cl)Cl)CCC2,93.0,-0.5,-0.0848,52.7*,91.0,-2.0

# Bioassay records as filed in PubChem.
